In ChEMBL document CHEMBL3098041, “Synthesis and anticancer evaluation of 3-substituted quinolin-4-ones and 2,3-dihydroquinolin-4-ones” (Bioorg Med Chem, 2014):

Legend:
[1] = Cytotoxicity against human H460 cells assessed as cell viability at 25 uM after 72 hrs by Alamar blue assay; type: functional; details: NCI-H460, 72 h, read-out: Activity
Summary of the method: (§1)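 Cells were grown in DMEM with 10% FBS at 37 °C, 5% CO2, humidified. Log-phase cells were seeded in 96-well plates at a fixed density and allowed to adhere for 24 h. Compound or vehicle-only control was added to duplicate wells at one fixed concentration for 72 h. Alamar Blue fluorescence was read (ex 555, em 585 nm) as % viability (0% = total growth inhibition). Assays were run in triplicate.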

MCF7 [2] = assay: Cytotoxicity against human MCF7 cells assessed as cell viability at 25 uM after 72 hrs by Alamar blue assay; type: functional; details: MCF7, 72 h, read-out: Activity; summary of the method: as §1
DU-145 [3] = assay: Cytotoxicity against human DU145 cells assessed as cell viability at 25 uM after 72 hrs by Alamar blue assay; type: functional; details: DU-145, 72 h, read-out: Activity; summary of the method: as §1
A-431 [4] = assay: Cytotoxicity against human A431 cells assessed as cell viability at 25 uM after 72 hrs by Alamar blue assay; type: functional; details: A-431, 72 h, read-out: Activity; summary of the method: as §1
HT-29 [5] = assay: Cytotoxicity against human HT-29 cells assessed as cell viability at 25 uM after 72 hrs by Alamar blue assay; type: functional; details: HT-29, 72 h, read-out: Activity; summary of the method: as §1
HT-29 [6] = assay: Cytotoxicity against human HT-29 cells assessed as cell viability after 72 hrs by Alamar blue assay; type: functional, cell-based; details: HT-29, 72 h
Summary of the method: (§2)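 This was a dose–response Alamar Blue assay run in triplicate. Cells were kept in DMEM with 10% FBS (37 °C, 5% CO2, humidified). Log-phase cells were plated at a fixed density in 96-well plates and left to adhere for 24 h. Compound or vehicle was added to duplicate wells. After 72 h exposure, metabolic activity was measured by fluorescence (ex 555, em 585 nm).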

A-431 [7] = assay: Cytotoxicity against human A431 cells assessed as cell viability after 72 hrs by Alamar blue assay; type: functional, cell-based; details: A-431, 72 h; summary of the method: as §2
[8] = Cytotoxicity against human H460 cells assessed as cell viability after 72 hrs by Alamar blue assay; type: functional, cell-based; details: NCI-H460, 72 h; summary of the method: as §2
DU-145 [9] = assay: Cytotoxicity against human DU145 cells assessed as cell viability after 72 hrs by Alamar blue assay; type: functional, cell-based; details: DU-145, 72 h; summary of the method: as §2
MRC5 = assay: Cytotoxicity against human MRC5 cells assessed as cell viability after 72 hrs by Alamar blue assay; type: cell-based; details: MRC5, 72 h; summary of the method: as §2
MCF7 [10] = assay: Cytotoxicity against human MCF7 cells assessed as cell viability after 72 hrs by Alamar blue assay; type: functional, cell-based; details: MCF7, 72 h; summary of the method: as §2

SMILES | viability at 25 µM [1] [%] | viability at 25 µM (MCF7 [2]) [%] | viability at 25 µM (DU-145 [3]) [%] | viability at 25 µM (A-431 [4]) [%] | viability at 25 µM (HT-29 [5]) [%] | IC50 (HT-29 [6]) [µM] | IC50 (A-431 [7]) [µM] | IC50 [8] [µM] | IC50 (DU-145 [9]) [µM] | IC50 (MRC5) [µM] | IC50 (MCF7 [10]) [µM]
COc1cc(O)c2c(c1)NCC(c1ccccc1)C2=O (stereo not given) | 78 | 83.2 | 81.6 | 90.8 | 90.8 | – | – | – | – | – | –
COc1cc(OC)c2c(=O)c(-c3ccc(Br)cc3)c[nH]c2c1 | 33.5 | 35.3 | 74.8 | 69.1 | 26.2 | – | – | – | – | – | –
COc1cc(OC)c2c(=O)c(-c3ccc(F)cc3)c[nH]c2c1 | 86 | – | 88.7 | 103 | 114 | – | – | – | – | – | –
COc1cc(OC)c2c(=O)c(-c3ccc(C)cc3)c[nH]c2c1 | 53.8 | – | 76.6 | 89.9 | 102 | – | – | – | – | – | –
COc1cc(OC)c2c(=O)c(-c3cccc(Br)c3)c[nH]c2c1 | 43.9 | – | 71.8 | 66.5 | 37.8 | – | – | – | – | – | –
COc1ccc([C@H]2CNc3cc(OC)cc(OC)c3C2=O)cc1 | 94.3 | 85.1 | 91.1 | 89.6 | 106 | – | – | – | – | – | –
COc1cc2c(c(OC)c1)C(=O)[C@@H](c1ccccc1)CN2 | 87.6 | 83.6 | 95.4 | 98.3 | 98.8 | – | – | – | – | – | –
O=C1c2c(O)cc(O)cc2NCC1c1ccccc1 (stereo not given) | 74.5 | 121 | 83.1 | 98.5 | 98.5 | – | – | – | – | – | –
COc1cc(O)c2c(=O)c(-c3ccc(Br)cc3)c[nH]c2c1 | 65.5 | 52.6 | 73.5 | 104 | 29.2 | – | – | – | – | – | –
COc1cc(O)c2c(=O)c(-c3ccc(F)cc3)c[nH]c2c1 | 38.9 | – | 43.4 | 71.4 | 31.2 | – | – | – | – | – | –
COc1cc(O)c2c(=O)c(-c3ccc(C)cc3)c[nH]c2c1 | 50.7 | – | 85.1 | 76.5 | 29.6 | – | – | – | – | – | –
COc1cc(O)c2c(=O)c(-c3cccc(Br)c3)c[nH]c2c1 | 2 | – | 10 | 1 | 14.1 | 3.6 | 5.5 | 9.2 | 9.5 | 6.7 | 21.9
COc1ccc(C2CNc3cc(OC)cc(O)c3C2=O)cc1 (stereo not given) | 94.1 | 85.7 | 106 | 108 | 97.3 | – | – | – | – | – | –
